Measurements published in ChEMBL document CHEMBL1157704, “Potent activity against K562 cells by polyamide-seco-CBI conjugates targeting histone H4 genes” (Bioorg Med Chem, 2010).
Calls of active or inactive are those of the source.

What was measured:
K562 [1] = test: Effect on HIST1H4K gene expression in human K562 cells assessed as down-regulation of mRNA transcript expression at 10 nM after 48 hrs by DNA microarray analysis relative to control; assay type: functional
Procedure, shortened: (§1)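 K562 CML cells (b3a2 Bcr-Abl) in standard ATCC-recommended culture, exposed once to 10 nM conjugate and harvested at 48 h. Untreated controls were also collected at 48 h. Transcripts were profiled on Human Gene 1.0 ST whole-genome oligonucleotide arrays, and each treated level was expressed relative to the untreated control, with a cutoff of at least twofold change.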

K562 [2] = test: Induction of apoptosis in human K562 cells assessed as viable cells at 250 nM after 48 hrs by annexin-V FITC and propidium iodide staining-based FACS analysis; assay type: functional; details: K562, 48 h, read-out: Activity
Procedure, shortened: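 Treated K562 cells […] stained with Annexin V-FITC/propidium iodide. Apoptosis was scored by two-dimensional flow cytometry at a core FACS facility.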

K562 [3] = test: Effect on NTS gene expression in human K562 cells assessed as change in mRNA transcript expression at 10 nM after 48 hrs by DNA microarray analysis relative to control; assay type: functional; procedure, shortened: as §1
K562 [4] = test: Effect on HIST1H3D gene expression in human K562 cells assessed as change in mRNA transcript expression at 10 nM after 48 hrs by DNA microarray analysis relative to control; assay type: functional
Procedure, shortened: (§2)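 Transcripts were profiled on Affymetrix GeneChip Human Gene 1.0 ST arrays in K562 cells treated at 10 nM. Treated cells were collected at 6, 12, 24 and 48 h; untreated controls were collected at 48 h. Transcripts changed at least twofold versus control were scored.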

K562 [5] = test: Effect on SUPT3H gene expression in human K562 cells assessed as change in mRNA transcript expression at 10 nM after 48 hrs by DNA microarray analysis relative to control; assay type: functional; procedure, shortened: as §1
K562 [6] = test: Effect on RNU5F gene expression in human K562 cells assessed as change in mRNA transcript expression at 10 nM after 48 hrs by DNA microarray analysis relative to control; assay type: functional; procedure, shortened: as §1
K562 [7] = test: Effect on RNU5E gene expression in human K562 cells assessed as change in mRNA transcript expression at 10 nM after 48 hrs by DNA microarray analysis relative to control; assay type: functional; procedure, shortened: as §1
K562 [8] = test: Effect on LOC85389 gene expression in human K562 cells assessed as change in mRNA transcript expression at 10 nM after 48 hrs by DNA microarray analysis relative to control; assay type: functional; procedure, shortened: as §1
K562 [9] = test: Effect on CLCA1 gene expression in human K562 cells assessed as change in mRNA transcript expression at 10 nM after 48 hrs by DNA microarray analysis relative to control; assay type: functional; procedure, shortened: as §2
K562 [10] = test: Effect on FLJ21767 gene expression in human K562 cells assessed as change in mRNA transcript expression at 10 nM after 48 hrs by DNA microarray analysis relative to control; assay type: functional; procedure, shortened: as §2
K562 [11] = test: Effect on ATP1B2 gene expression in human K562 cells assessed as change in mRNA transcript expression at 10 nM after 48 hrs by DNA microarray analysis relative to control; assay type: functional; procedure, shortened: as §2
K562 [12] = test: Effect on TRIB3 gene expression in human K562 cells assessed as change in mRNA transcript expression at 10 nM after 48 hrs by DNA microarray analysis relative to control; assay type: functional
Procedure, shortened: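 K562 CML cells (b3a2 Bcr-Abl) kept under standard culture conditions were exposed to 10 nM conjugate and harvested at 6, 12, 24 and 48 h. Untreated controls were harvested at 48 h. Whole-transcript oligonucleotide microarray profiling was done, and changes of at least twofold versus control were scored.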

K562 [13] = test: Downregulation of histone H4E mRNA expression in human K562 cells at 125 nM after 48 hrs by real-time PCR analysis; assay type: functional, cell-based
Procedure, shortened: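 K562 cells were treated for 48 h, and H4c and H4e mRNA were measured by one-step real-time RT-PCR. Reverse transcription ran at 50 °C for 10 min, then hot-start activation at 95 °C for 15 min. Cycling was 45 cycles of 95 °C 15 s, 55 °C 30 s and 72 °C 30 s. Levels were normalized to GAPDH mRNA; error bars are SD.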

K562 [14] = test: Effect on SASH1 gene expression in human K562 cells assessed as change in mRNA transcript expression at 10 nM after 48 hrs by DNA microarray analysis relative to control; assay type: functional; procedure, shortened: as §1
K562 [15] = test: Effect on CLGN gene expression in human K562 cells assessed as change in mRNA transcript expression at 10 nM after 48 hrs by DNA microarray analysis relative to control; assay type: functional; procedure, shortened: as §2
K562 [16] = test: Effect on ANKRD20B gene expression in human K562 cells assessed as change in mRNA transcript expression at 10 nM after 48 hrs by DNA microarray analysis relative to control; assay type: functional; procedure, shortened: as §2
K562 [17] = test: Cell cycle arrest in human K562 cells assessed as increase in accumulation at G2/M phase at 125 to 250 nM after 48 hrs propidium iodide staining-based FACS analysis; assay type: functional
Procedure, shortened: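 K562 cells, from ATCC and kept under ATCC-recommended conditions, were treated for 48 h and pelleted at 200g for 5 min. They were resuspended in PBS, fixed with prechilled 70% ethanol and stained with propidium iodide at 50 µg/mL. DNA content was read by flow cytometry to assign the G0–G1, S and G2–M fractions; sub-2C DNA content was taken as apoptosis.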

K562 [18] = test: Effect on GTDC1 gene expression in human K562 cells assessed as change in mRNA transcript expression at 10 nM after 48 hrs by DNA microarray analysis relative to control; assay type: functional; procedure, shortened: as §2
K562 [19] = test: Effect on MYL4 gene expression in human K562 cells assessed as change in mRNA transcript expression at 10 nM after 48 hrs by DNA microarray analysis relative to control; assay type: functional; procedure, shortened: as §1
K562 [20] = test: Effect on JUN gene expression in human K562 cells assessed as change in mRNA transcript expression at 10 nM after 48 hrs by DNA microarray analysis relative to control; assay type: functional; procedure, shortened: as §1
K562 [21] = test: Effect on PPP1R15A gene expression in human K562 cells assessed as change in mRNA transcript expression at 10 nM after 48 hrs by DNA microarray analysis relative to control; assay type: functional; procedure, shortened: as §1
K562 [22] = test: Effect on TDRG1 gene expression in human K562 cells assessed as change in mRNA transcript expression at 10 nM after 48 hrs by DNA microarray analysis relative to control; assay type: functional; procedure, shortened: as §1
K562 [23] = test: Effect on EIF4B gene expression in human K562 cells assessed as change in mRNA transcript expression at 10 nM after 48 hrs by DNA microarray analysis relative to control; assay type: functional; procedure, shortened: as §2
K562 [24] = test: Effect on RHCE/RHD gene expression in human K562 cells assessed as change in mRNA transcript expression at 10 nM after 48 hrs by DNA microarray analysis relative to control; assay type: functional; procedure, shortened: as §1
K562 [25] = test: Effect on SLC7A8 gene expression in human K562 cells assessed as change in mRNA transcript expression at 10 nM after 48 hrs by DNA microarray analysis relative to control; assay type: functional; procedure, shortened: as §1

CC(=O)Nc1cn(C)c(C(=O)Nc2cn(C)c(C(=O)NCCC(=O)Nc3cn(C)c(C(=O)NCCCC(=O)Nc4cc(C(=O)Nc5cn(C)c(C(=O)Nc6ccc7[nH]c(C(=O)N8CC(CCl)c9c8cc(O)c8ccccc98)cc7c6)n5)n(C)c4)n3)n2)n1 (stereo not given)
fold change (FC) (K562 [1]): 2.71
viability at 0.25 µM (K562 [2]): 71.8%
fold change (FC) (K562 [3]): >=2
fold change (FC) (K562 [4]): >=2
fold change (FC) (K562 [5]): >=2
fold change (FC) (K562 [6]): >=2
fold change (FC) (K562 [7]): >=2
fold change (FC) (K562 [8]): >=2
fold change (FC) (K562 [9]): >=2
fold change (FC) (K562 [10]): >=2
fold change (FC) (K562 [11]): >=2
fold change (FC) (K562 [12]): >=2
Activity (K562 [13]): Active
fold change (FC) (K562 [14]): >=2
fold change (FC) (K562 [15]): >=2
fold change (FC) (K562 [16]): >=2
Activity (K562 [17]): Active
fold change (FC) (K562 [18]): >=2
fold change (FC) (K562 [19]): >=2
fold change (FC) (K562 [20]): >=2
fold change (FC) (K562 [21]): >=2
fold change (FC) (K562 [22]): >=2
fold change (FC) (K562 [23]): >=2
fold change (FC) (K562 [24]): >=2
fold change (FC) (K562 [25]): >=2
